Measured values reported in ChEMBL document CHEMBL1212802, “Newly identified antibacterial compounds are topoisomerase poisons in African trypanosomes” (Antimicrob Agents Chemother, 2010).
pEC50: −log10 of the molar value. Calls of active or inactive are those of the source.

Experiments:
[1] = system: Trypanosoma brucei brucei; experiment: Inhibition of mitochondrion topoisomerase 1A in Trypanosoma brucei brucei MiTat 1.2 strain 427 bloodstream assessed as protection of linerarizd minicircle from exonuclase 3 at 63 uM
Outline: (§1)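 Cells were treated 1 h at 37°C, lysed with SDS, and digested with proteinase K and RNase. DNA was phenol-extracted, precipitated and cleaned up. It was then digested with λ exonuclease (glycine-KOH pH 9.4, MgCl2, BSA) or exonuclease III (Bis-Tris-propane pH 7.0, MgCl2, DTT) for 30 min at 37°C. HindIII-linearized pBluescript served as internal control. Minicircles were detected by Southern blot.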

[2] = system: Trypanosoma brucei brucei; experiment: Antitrypanosomal activity against Trypanosoma brucei brucei MiTat 1.2 strain 427 bloodstream by acid phosphatase method; format: functional, organism-based
Outline: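 Bloodstream cells at 2 × 10^5/ml were given 2× serial dilutions of compound (final DMSO ≤1%), quadruplicate wells, for 20–24 h at 37°C. Motility was checked microscopically. p-Nitrophenyl phosphate in acetate buffer pH 5.5 with Triton X-100 was added for 5 h at 37°C, then A405 was read. Three runs; EC50 from Emax model fit; outliers removed by Chauvenet's criterion.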

[3] = system: Trypanosoma brucei brucei; experiment: Inhibition of mitochondrion topoisomerase 1A in Trypanosoma brucei brucei MiTat 1.2 strain 427 bloodstream assessed as protection of linerarizd minicircle from lambda exonuclase at 25.5 uM; outline: as §1
[4] = system: Nucleic Acid; experiment: Binding affinity to plasmid DNA assessed as DNA unwinding in presence of vaccinia virus topoisomerase 1B by electrophoresis; format: nucleic-acid assay
Outline: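 Supercoiled pBluescript, or pBluescript pre-relaxed with E. coli topoisomerase IA (250 ng), was exposed to a range of compound concentrations in 50 mM Tris HCl pH 7.5, 50 mM NaCl, 5 mM MgCl2. Then 1 pM vaccinia topoisomerase IB was added (1 h, 37°C). Reactions were SDS-quenched, run on 1% agarose in Tris-borate-EDTA, and stained with ethidium bromide.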

[5] = system: Trypanosoma brucei brucei; experiment: Inhibition of topoisomerase in Trypanosoma brucei brucei MiTat 1.2 strain 427 bloodstream assessed as enzyme -DNA cleavable complex at 50 uM relative to DMSO
Outline: (§2)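 KSDS assay: cells at 10^7/ml in thymidine-free medium were labelled 1 h at 37°C with [3H]thymidine, washed, and treated 30 min at 37°C with DMSO, 500 μM etoposide or compound, in triplicate. Lysates in SDS/EDTA with calf thymus DNA were heated 10 min at 65°C, then KCl-precipitated and washed, and the precipitate was scintillation-counted. Percent trapped DNA = KSDS cpm ÷ TCA-precipitable cpm of untreated cells.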

[6] = system: Trypanosoma brucei brucei; experiment: Inhibition of mitochondrion topoisomerase 1A in Trypanosoma brucei brucei MiTat 1.2 strain 427 bloodstream assessed as increase in protein-sensitive linear DNA forms at 60-100 uM
Outline: (§3)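 Free minicircle profiles: 1.2 × 10^7 cells were exposed to compound for 30 min at 37°C. Cells were lysed in SDS/EDTA buffer with or without proteinase K (2 h, 55°C), then treated with RNase A. DNA was run on 1.5% agarose with ethidium bromide and Southern-blotted with a 32P probe to the conserved 124-bp minicircle sequence. Read by phosphorimaging.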

[7] = system: Trypanosoma brucei brucei; experiment: Antitrypanosomal activity against Trypanosoma brucei brucei MiTat 1.2 strain 427 bloodstream assessed as decrease in topoisomerase 1Amt level at 0-120 uM; format: functional, organism-based
Outline: (§4)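 Western band depletion: 1.2 × 10^7 cells in medium were exposed to compound for 30 min at 37°C. A portion taken just before lysis was lysed in SDS/DTT sample buffer and run on SDS-PAGE. Blots were probed for c-Myc-tagged topoisomerase IAmt (anti-c-Myc) and for topoisomerase IImt (specific antiserum), with enolase as loading control. Free enzyme was quantitated densitometrically.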

[8] = system: Trypanosoma brucei brucei; experiment: Inhibition of mitochondrion topoisomerase 1A in Trypanosoma brucei brucei MiTat 1.2 strain 427 bloodstream assessed as increase in protein-sensitive linear DNA forms at 0-40 uM; outline: as §3
[9] = system: Trypanosoma brucei brucei; experiment: Inhibition of mitochondrion topoisomerase 1A in Trypanosoma brucei brucei MiTat 1.2 strain 427 bloodstream assessed as protection of linerarizd minicircle from exonuclase 3 at 25.5 uM; outline: as §1
[10] = system: Trypanosoma brucei brucei; experiment: Inhibition of topoisomerase in Trypanosoma brucei brucei MiTat 1.2 strain 427 bloodstream assessed as enzyme-DNA cleavable complex at 50 uM (RvB = 2.2 +/- 0.05%); outline: as §2
[11] = system: Trypanosoma brucei brucei; experiment: Antitrypanosomal activity against Trypanosoma brucei brucei MiTat 1.2 strain 427 bloodstream assessed as decrease in topoisomerase 2mt level at 0-100 uM; format: functional, organism-based; outline: as §4
[12] = system: Trypanosoma brucei brucei; experiment: Antitrypanosomal activity against Trypanosoma brucei brucei MiTat 1.2 strain 427 bloodstream assessed as decrease in topoisomerase 2mt level at 0-120 uM; format: functional, organism-based; outline: as §4
[13] = system: Trypanosoma brucei brucei; experiment: Antitrypanosomal activity against Trypanosoma brucei brucei MiTat 1.2 strain 427 bloodstream assessed as decrease in topoisomerase 1Amt level at 0-100 uM; format: functional, organism-based; outline: as §4
[14] = system: Trypanosoma brucei brucei; experiment: Inhibition of mitochondrion topoisomerase 1A in Trypanosoma brucei brucei MiTat 1.2 strain 427 bloodstream assessed as protection of linerarizd minicircle from lambda exonuclase at 63 uM; outline: as §1

SMILES | inhibition [1] | pEC50 [2] | inhibition [3] | Activity [4] | Ratio [5] | inhibition [6] | Activity [7] | inhibition [8] | inhibition [9] | % DNA in cleavable complexes [10] | Activity [11] | Activity [12] | Activity [13] | inhibition [14]
O=c1c2cccc3c2c(nn1CN1CCCCC1)-c1ccccc1-3 | Active | 4.77 | inactive | Dose-dependent effect | 0.77 | inactive | inactive | Active | Active | 1.7% | Active | Active | inactive | inactive
CN(C)CCc1cc2c(c3c1ccc1ccccc13)OCO2 | Active | 5.20 | inactive | Dose-dependent effect | 0.86 | inactive | inactive | Active | Active | 1.9% | Active | Active | inactive | inactive
